This note sets out measurements from ChEMBL document CHEMBL2401636, “Investigation of the noncovalent binding mode of covalent proteasome inhibitors around the transition state by combined use of cyclopropylic strain-based conformational restriction and computational modeling” (J Med Chem, 2013).

For orientation: IC50 means the concentration that gives 50% inhibition. Read a low IC50 as greater potency. Usually half-life stands for the time needed for the level to fall by half in the phase considered. Lower therefore signals fast loss.

For data set [1], the system named is KB. The data set can be described thus: Cytotoxicity against human KB cells after 72 hrs. The data set is classed as functional, cell-based.
Data set [2] is described as follows: Inhibition of chymotrypsin-like activity of human 20S proteasome using succinyl-Leu-Leu-Val-Tyr-4-methylcoumaryl-7-amide as substrate after 60 mins by fluorescence assay.
The nature of data set [3]: Cytotoxicity against human HS-Sultan cells after 72 hrs. The data set is classed as functional, cell-based.
Data set [4] relates to HCT-116. Nature of the data set: Cytotoxicity against human HCT116 cells after 72 hrs. The data set is classed as functional, cell-based. As to conditions: HCT-116, 72 h.
A short description of data set [5]: Half life in TEAA buffer at 7.5 mM by RP-HPLC analysis. The data set is classed as physicochemical. The procedure, abridged:
(§1)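 Water-soluble analogues incubated at 37 °C in 0.1 M TEAA buffer, pH 7.4, or in human AB serum. Compound remaining was followed over time by HPLC, and the half-life was derived. Buffer half-lives are given in hours and serum half-lives in minutes.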

Data set [6] in a line: Half life in human AB serum at 23 mM by RP-HPLC analysis. The data set is classed as ADME, cell-free. The procedure, abridged: as §1
Data set [7] in a line: Inhibition proteasome (unknown origin). Also noted: species or system Homo sapiens.

As for `CC[C@H](C)[C@@H]1C(=O)O[C@H]1C(=O)N[C@H]1C[C@H]1C[C@@H](CCc1ccccc1)NC(=O)[C@H](C)NC(=O)OCc1ccccc1`, the IC50 in data set [1] came out at 2.6 µM; in data set [2] it was 0.0057 µM; in data set [3], 0.87 µM.

On to `CC[C@H](C)[C@@H]1C(=O)O[C@H]1C(=O)N[C@H]1C[C@H]1C[C@@H](CCc1ccccc1)NC(=O)c1ccc2ccccc2c1`, for which the 50% inhibitory concentration (IC50) in data set [2] was 0.033 µM.

For `CC[C@H](C)[C@@H]1C(=O)O[C@H]1C(=O)N[C@H]1C[C@H]1C[C@@H](CCc1ccccc1)NC(=O)[C@H](C)NC(=O)c1ccc2ccccc2c1`, the midpoint of inhibition in data set [2], the IC50, lay at 0.01 µM.

Turning to `CC[C@H](C)[C@@H]1C(=O)O[C@H]1C(=O)N[C@H]1C[C@H]1[C@@H](C)[C@@H](CCc1ccccc1)NC(=O)[C@H](C)NC(=O)c1ccc2ccccc2c1`, in data set [2], the IC50 was 0.042 µM.

As for `CC[C@H](C)[C@@H]1C(=O)O[C@H]1C(=O)N[C@H]1C[C@H]1[C@@H](C)[C@@H](CCc1ccccc1)NC(=O)[C@H](C)NC(=O)OCc1ccccc1`, the IC50 was found to be 0.63 µM in data set [4], 1.7 µM in data set [1], 0.047 µM in data set [2] and 0.31 µM in data set [3].

In the case of `CC[C@H](C)[C@@H]1C(=O)O[C@H]1C(=O)N[C@H]1C[C@H]1[C@@H](C)[C@@H](CCc1ccccc1)NC(=O)c1ccc2ccccc2c1`, the IC50 in data set [2] came out at 0.14 µM.

Regarding `CC[C@H](C)[C@@H]1C(=O)O[C@H]1C(=O)N[C@H]1C[C@H]1[C@H](C)[C@@H](CCc1ccccc1)NC(=O)[C@H](C)NC(=O)OCc1ccccc1`, the IC50 in data set [4] was above 10 µM; in data set [1], above 10 µM; in data set [2], 0.28 µM; in data set [3] it was 1.8 µM.

In data set [2], `CC[C@H](C)[C@@H]1C(=O)O[C@H]1C(=O)N[C@H]1C[C@H]1[C@H](C)[C@@H](CCc1ccccc1)NC(=O)c1ccc2ccccc2c1` registered an IC50 of 0.75 µM.

For the molecule `CC[C@H](C)[C@@H]1C(=O)O[C@H]1C(=O)N[C@H]1C[C@H]1[C@H](C)[C@@H](CCc1ccccc1)NC(=O)[C@H](C)NC(=O)c1ccc2ccccc2c1`, the midpoint of inhibition in data set [2], the IC50, lay at 0.63 µM.

For `CC[C@H](C)[C@@H]1C(=O)O[C@H]1C(=O)N[C@H]1C[C@H]1[C@@H](C)[C@@H](CCc1ccccc1)NC(=O)[C@H](C)N`, the half-life at 7500 µM in data set [5] was 14 h. The molecule also gave a half-life at 23000 µM in data set [6] of 4.2 min.

Regarding `CC[C@H](C)[C@@H]1C(=O)O[C@H]1C(=O)N[C@H]1C[C@H]1[C@H](C)[C@@H](CCc1ccccc1)NC(=O)[C@H](C)N`, in data set [5], the half-life at 7500 µM is 21 h. The molecule further came in with a half-life at 23000 µM in data set [6] of 4.7 min.

As for `CC[C@H](C)[C@@H]1C(=O)O[C@H]1C(=O)N[C@H]1C[C@H]1C[C@@H](CCc1ccccc1)NC(=O)[C@H](C)N` (mixture of isomers), the half-life at 7500 µM in data set [5] was 10 h. In data set [6], the half-life at 23000 µM was found to be 2.3 min.

For `CC[C@H](C)[C@@H]1C(=O)O[C@H]1C(=O)N[C@H]1C[C@H]1C[C@H](NC(=O)[C@H](C)N)C(=O)O` [BELACTOSIN A], the IC50 is 0.304 µM in data set [7] and 1.44 µM in data set [2].
